Test results from ChEMBL document CHEMBL2384906, “Biological activity, design, synthesis and structure activity relationship of some novel derivatives of curcumin containing sulfonamides” (Eur J Med Chem, 2013).
Values after ≈ are worked out from the molar mass of the structure shown.

Columns and labels:
[1] = tested on: Pseudomonas aeruginosa; assay: Antimicrobial activity against Pseudomonas aeruginosa ATCC 15499 assessed as diameter of inhibition zone at 20 uM after 24 hrs by Kirby -Baur disc diffusion method; type: functional; settings: ATCC 15499, 24 h, read-out: DIZ
Summary of the method: (§1)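 Kirby-Bauer disc diffusion was used. Acetone stocks (160 µM) were serially doubled down to 80, 40 and 20 µM. 4 µL of each went onto 5 mm sterile paper discs, which were dried 30 min at 50 °C. Inoculum was 1.5 × 10⁸ CFU/mL diluted to 3 × 10² CFU/mL, and 50 µL was spread on Mueller-Hinton agar. After 24 h at 37 °C the inhibition-zone diameter was measured. Ciprofloxacin served as positive control.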

[2] = tested on: Trichoderma viride; assay: Antifungal activity against Trichoderma viride MTCC 1107 assessed as zone of inhibition at 80 uM after 48 hrs by disc diffusion method; type: functional; settings: MTCC 1107, 48 h, read-out: IZ
Summary of the method: (§2)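 Spores from 4-day potato dextrose agar cultures, suspended in sterile water at 1.5 × 10⁵ CFU/mL. 0.2 mL was spread on potato dextrose agar. 5 mm filter-paper discs soaked with test compound were laid on the lawn. Incubation was 48 h at 28 °C, then the inhibition zone was measured in mm. Fluconazole was the positive control and acetone the negative control.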

[3] = tested on: Pseudomonas aeruginosa; assay: Antimicrobial activity against Pseudomonas aeruginosa ATCC 15499 assessed as diameter of inhibition zone at 80 uM after 24 hrs by Kirby -Baur disc diffusion method; type: functional; settings: ATCC 15499, 24 h, read-out: DIZ; summary of the method: as §1
[4] = tested on: Bacillus cereus; assay: Antimicrobial activity against Bacillus cereus MTCC 7350 assessed as diameter of inhibition zone at 40 uM after 24 hrs by Kirby -Baur disc diffusion method; type: functional; settings: MTCC 7350, 24 h, read-out: DIZ; summary of the method: as §1
[5] = tested on: Curvularia lunata; assay: Antifungal activity against Curvularia lunata MTCC 581 assessed as zone of inhibition at 20 uM after 48 hrs by disc diffusion method; type: functional; settings: MTCC 581, 48 h, read-out: IZ; summary of the method: as §2
[6] = tested on: Aspergillus niger; assay: Antifungal activity against Aspergillus niger MTCC 1108 assessed as zone of inhibition at 20 uM after 48 hrs by disc diffusion method; type: functional; settings: MTCC 1108, 48 h, read-out: IZ; summary of the method: as §2
[7] = tested on: Curvularia lunata; assay: Antifungal activity against Curvularia lunata MTCC 581 after 48 hrs; type: functional; settings: MTCC 581, 48 h
[8] = tested on: Escherichia coli; assay: Antimicrobial activity against Escherichia coli ATCC 35218 assessed as diameter of inhibition zone at 80 uM after 24 hrs by Kirby -Baur disc diffusion method; type: functional; settings: ATCC 35218, 24 h, read-out: DIZ; summary of the method: as §1
[9] = tested on: Staphylococcus aureus; assay: Antimicrobial activity against Staphylococcus aureus ATCC 11632 assessed as diameter of inhibition zone at 80 uM after 24 hrs by Kirby -Baur disc diffusion method; type: functional; settings: ATCC 11632, 24 h, read-out: DIZ; summary of the method: as §1
[10] = tested on: QG-56; assay: Cytotoxicity against human QG56 cells after 24 hrs by MTT assay; type: functional, cell-based
Summary of the method: (§3)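 The MTT assay seeded 5 × 10⁴ cells per well and grew them 24 h in RPMI 1640 with compound at 2.5–200 µM. Medium without cells was the blank and adriamycin the positive control. MTT was added for 4 h at 37 °C, formazan was solubilised, and absorbance was read at 570 nm. IC50 is the concentration that cuts viability 50% against untreated cells.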

[11] = tested on: Salmonella typhi; assay: Antimicrobial activity against Salmonella typhi ATCC 23564 assessed as diameter of inhibition zone at 40 uM after 24 hrs by Kirby -Baur disc diffusion method; type: functional, Salmonella enterica subsp. enterica serovar Typhi; settings: Salmonella enterica, ATCC 23564, 24 h; read-out: DIZ
[12] = tested on: Pseudomonas aeruginosa; assay: Antimicrobial activity against Pseudomonas aeruginosa ATCC 15499 assessed as diameter of inhibition zone at 40 uM after 24 hrs by Kirby -Baur disc diffusion method; type: functional; settings: ATCC 15499, 24 h, read-out: DIZ; summary of the method: as §1
[13] = tested on: Salmonella typhi; assay: Antimicrobial activity against Salmonella typhi ATCC 23564 assessed as diameter of inhibition zone at 20 uM after 24 hrs by Kirby -Baur disc diffusion method; type: functional, Salmonella enterica subsp. enterica serovar Typhi; settings: Salmonella enterica, ATCC 23564, 24 h; read-out: DIZ
[14] = tested on: Salmonella typhi; assay: Antimicrobial activity against Salmonella typhi ATCC 23564 assessed as diameter of inhibition zone at 80 uM after 24 hrs by Kirby -Baur disc diffusion method; type: functional, Salmonella enterica subsp. enterica serovar Typhi; settings: Salmonella enterica, ATCC 23564, 24 h; read-out: DIZ
[15] = tested on: Curvularia lunata; assay: Antifungal activity against Curvularia lunata MTCC 581 assessed as zone of inhibition at 40 uM after 48 hrs by disc diffusion method; type: functional; settings: MTCC 581, 48 h, read-out: IZ; summary of the method: as §2
[16] = tested on: HepG2; assay: Cytotoxicity against human HepG2 cells after 24 hrs by MTT assay; type: functional, cell-based; summary of the method: as §3
[17] = tested on: Aspergillus flavus; assay: Antifungal activity against Aspergillus flavus MTCC 1021 assessed as zone of inhibition at 80 uM after 48 hrs by disc diffusion method; type: functional; settings: MTCC 1021, 48 h, read-out: IZ; summary of the method: as §2
[18] = tested on: Aspergillus niger; assay: Antifungal activity against Aspergillus niger MTCC 1108 assessed as zone of inhibition at 40 uM after 48 hrs by disc diffusion method; type: functional; settings: MTCC 1108, 48 h, read-out: IZ; summary of the method: as §2
[19] = tested on: Salmonella typhi; assay: Antimicrobial activity against Salmonella typhi ATCC 23564 after 24 hrs by broth micro serial dilution method; type: functional, Salmonella enterica subsp. enterica serovar Typhi; settings: Salmonella enterica, ATCC 23564, 24 h
[20] = tested on: Aspergillus niger; assay: Antifungal activity against Aspergillus niger MTCC 1108 assessed as zone of inhibition at 80 uM after 48 hrs by disc diffusion method; type: functional; settings: MTCC 1108, 48 h, read-out: IZ; summary of the method: as §2
[21] = tested on: Bacillus cereus; assay: Antimicrobial activity against Bacillus cereus MTCC 7350 after 24 hrs by broth micro serial dilution method; type: functional; settings: MTCC 7350, 24 h
Summary of the method: (§4)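 This was broth microdilution in autoclaved Mueller-Hinton broth. 150 µL of compound per well was serially diluted […], and 50 µL of test organism was added. Plates were incubated 24 h at 37 °C and optical density was read.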

[22] = tested on: Staphylococcus aureus; assay: Antimicrobial activity against Staphylococcus aureus ATCC 11632 assessed as diameter of inhibition zone at 40 uM after 24 hrs by Kirby -Baur disc diffusion method; type: functional; settings: ATCC 11632, 24 h, read-out: DIZ; summary of the method: as §1
[23] = tested on: Escherichia coli; assay: Antimicrobial activity against Escherichia coli ATCC 35218 assessed as diameter of inhibition zone at 20 uM after 24 hrs by Kirby -Baur disc diffusion method; type: functional; settings: ATCC 35218, 24 h, read-out: DIZ; summary of the method: as §1
[24] = tested on: Aspergillus niger; assay: Antifungal activity against Aspergillus niger MTCC 1108 after 48 hrs; type: functional; settings: MTCC 1108, 48 h
[25] = tested on: Aspergillus flavus; assay: Antifungal activity against Aspergillus flavus MTCC 1021 after 48 hrs; type: functional; settings: MTCC 1021, 48 h
[26] = tested on: Trichoderma viride; assay: Antifungal activity against Trichoderma viride MTCC 1107 after 48 hrs; type: functional; settings: MTCC 1107, 48 h
[27] = tested on: HeLa; assay: Cytotoxicity against human HeLa cells after 24 hrs by MTT assay; type: functional, cell-based; summary of the method: as §3
[28] = tested on: HCT-116; assay: Cytotoxicity against human HCT116 cells after 24 hrs by MTT assay; type: functional, cell-based; summary of the method: as §3
[29] = tested on: Trichoderma viride; assay: Antifungal activity against Trichoderma viride MTCC 1107 assessed as zone of inhibition at 40 uM after 48 hrs by disc diffusion method; type: functional; settings: MTCC 1107, 48 h, read-out: IZ; summary of the method: as §2
[30] = tested on: Staphylococcus aureus; assay: Antimicrobial activity against Staphylococcus aureus ATCC 11632 after 24 hrs by broth micro serial dilution method; type: functional; settings: ATCC 11632, 24 h; summary of the method: as §4
[31] = tested on: Trichoderma viride; assay: Antifungal activity against Trichoderma viride MTCC 1107 assessed as zone of inhibition at 20 uM after 48 hrs by disc diffusion method; type: functional; settings: MTCC 1107, 48 h, read-out: IZ; summary of the method: as §2
[32] = tested on: Aspergillus flavus; assay: Antifungal activity against Aspergillus flavus MTCC 1021 assessed as zone of inhibition at 40 uM after 48 hrs by disc diffusion method; type: functional; settings: MTCC 1021, 48 h, read-out: IZ; summary of the method: as §2
[33] = tested on: Escherichia coli; assay: Antimicrobial activity against Escherichia coli ATCC 35218 assessed as diameter of inhibition zone at 40 uM after 24 hrs by Kirby -Baur disc diffusion method; type: functional; settings: ATCC 35218, 24 h, read-out: DIZ; summary of the method: as §1
[34] = tested on: Mus musculus; assay: Antiinflammatory activity in mouse assessed as inhibition of carrageenan-induced increase in paw volume at 200 mg/kg administered 1 hr prior to carrageenan challenge measured after 3 hrs relative to control; type: functional
Summary of the method: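 Mice were fasted 2 h and placed in groups of five. Controls received saline i.p. Phenylbutazone was given at 100 mg/kg i.p., curcumin at 200 mg/kg i.p., and derivatives at 200 mg/kg. After 1 h, 0.1 mL of 1% carrageenan in saline was injected subplantar into the right hind paw. Paw volume was followed by plethysmometer for 3 h, and % inhibition was calculated as (Vc − Vt)/Vc × 100.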

[35] = tested on: Curvularia lunata; assay: Antifungal activity against Curvularia lunata MTCC 581 assessed as zone of inhibition at 80 uM after 48 hrs by disc diffusion method; type: functional; settings: MTCC 581, 48 h, read-out: IZ; summary of the method: as §2
[36] = tested on: Escherichia coli; assay: Antimicrobial activity against Escherichia coli ATCC 35218 after 24 hrs by broth micro serial dilution method; type: functional; settings: ATCC 35218, 24 h; summary of the method: as §4
[37] = tested on: Bacillus cereus; assay: Antimicrobial activity against Bacillus cereus MTCC 7350 assessed as diameter of inhibition zone at 80 uM after 24 hrs by Kirby -Baur disc diffusion method; type: functional; settings: MTCC 7350, 24 h, read-out: DIZ; summary of the method: as §1
[38] = tested on: Bacillus cereus; assay: Antimicrobial activity against Bacillus cereus MTCC 7350 assessed as diameter of inhibition zone at 20 uM after 24 hrs by Kirby -Baur disc diffusion method; type: functional; settings: MTCC 7350, 24 h, read-out: DIZ; summary of the method: as §1
[39] = tested on: Staphylococcus aureus; assay: Antimicrobial activity against Staphylococcus aureus ATCC 11632 assessed as diameter of inhibition zone at 20 uM after 24 hrs by Kirby -Baur disc diffusion method; type: functional; settings: ATCC 11632, 24 h, read-out: DIZ; summary of the method: as §1
[40] = tested on: Pseudomonas aeruginosa; assay: Antimicrobial activity against Pseudomonas aeruginosa ATCC 15499 after 24 hrs by broth micro serial dilution method; type: functional; settings: ATCC 15499, 24 h; summary of the method: as §4
[41] = tested on: Aspergillus flavus; assay: Antifungal activity against Aspergillus flavus MTCC 1021 assessed as zone of inhibition at 20 uM after 48 hrs by disc diffusion method; type: functional; settings: MTCC 1021, 48 h, read-out: IZ; summary of the method: as §2

## COc1cc(/C=C/C(CC(/C=C/c2ccc(O)c(OC)c2)=N/c2ccc(S(=O)(=O)Nc3nc(C)cc(C)n3)cc2)=N\c2ccc(S(=O)(=O)Nc3nc(C)cc(C)n3)cc2)ccc1O
[1]
  zone of inhibition at 20 µM: 14 mm
[2]
  zone of inhibition at 80 µM: 22 mm
[3]
  zone of inhibition at 80 µM: 23 mm
[4]
  zone of inhibition at 40 µM: 18 mm
[5]
  zone of inhibition at 20 µM: 12 mm
[6]
  zone of inhibition at 20 µM: 8 mm
[7]
  MIC: 20 µM (≈ 17.8 µg/mL)
[8]
  zone of inhibition at 80 µM: 23 mm
[9]
  zone of inhibition at 80 µM: 23 mm
[10]
  IC50: 50 µM
[11]
  zone of inhibition at 40 µM: 21 mm
[12]
  zone of inhibition at 40 µM: 18 mm
[13]
  zone of inhibition at 20 µM: 17 mm
[14]
  zone of inhibition at 80 µM: 24 mm
[15]
  zone of inhibition at 40 µM: 16 mm
[16]
  IC50: 50 µM
[17]
  zone of inhibition at 80 µM: 12 mm
[18]
  zone of inhibition at 40 µM: 12 mm
[19]
  MIC: 40 µM (≈ 35.6 µg/mL)
[20]
  zone of inhibition at 80 µM: 14 mm
[21]
  MIC: 40 µM (≈ 35.6 µg/mL)
[22]
  zone of inhibition at 40 µM: 18 mm
[23]
  zone of inhibition at 20 µM: 17 mm
[24]
  MIC: 40 µM (≈ 35.6 µg/mL)
[25]
  MIC: 80 µM (≈ 71.1 µg/mL)
[26]
  MIC: 20 µM (≈ 17.8 µg/mL)
[27]
  IC50: 25 µM
[28]
  IC50: 25 µM
[29]
  zone of inhibition at 40 µM: 19 mm
[30]
  MIC: 40 µM (≈ 35.6 µg/mL)
[31]
  zone of inhibition at 20 µM: 18 mm
[32]
  zone of inhibition at 40 µM: 11 mm
[33]
  zone of inhibition at 40 µM: 19 mm
[34]
  inhibition in vivo at 200 mg/kg: 40.3%
[35]
  zone of inhibition at 80 µM: 19 mm
[36]
  MIC: 20 µM (≈ 17.8 µg/mL)
[37]
  zone of inhibition at 80 µM: 21 mm
[38]
  zone of inhibition at 20 µM: 11 mm
[39]
  zone of inhibition at 20 µM: 13 mm
[40]
  MIC: 40 µM (≈ 35.6 µg/mL)
[41]
  zone of inhibition at 20 µM: 10 mm
